Assay outcomes deposited in PubChem by several laboratories.
Only a selection was taken, and hits are over-represented in it overall.
UPR XBP1 act – activators of adaptive arm of unfolded protein response (XBP1); activation, % at 20 µM; 0.33% of 330,000 active; AID 463104; CHO-XBP1 luciferase reporter, IRE1-XBP1 UPR activation, luminescence; percent of tunicamycin response, DMSO as zero;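 active = versus positive control, 20 µM dose yields 30% or more activation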
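assay system = CHO-XBP1 luciferase reporter cells | amount = 1000 cells/well | buffer or medium = F12 plus 10% FBS | compound dosing = single point, 20 µM final compound, 1% DMSO | incubation = 16-18 h cell attachment at 37 °C, then 6 h compound exposure | detection = Steady-Glo luminescence read | controls = tunicamycin 10 µg/mL and vehicle-only wells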
UPR CHOP act – apoptotic UPR (CHOP) activation; CHO-CHOP luciferase reporter, luminescence; percent of tunicamycin response over DMSO baseline; activation, % at 10 µM; 0.34% of 330,000 active; AID 449763;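 active = at 10 µM dose, activation of 40% or more, normalized to positive control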
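Assay system: CHO-CHOP cells, stable luciferase reporter of PERK-eIF2a-CHOP signalling / Buffer or medium: F12 plus 10% serum / Compound dosing: one dose, 10 µM in 0.5% DMSO / Times: 6 h compound treatment, 37 °C / Technique: luciferase luminescence / Read-out: % reporter activation, DMSO baseline versus tunicamycin full activation / Benchmarks: tunicamycin and DMSO controls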
hiPSC survival – enhancers of human iPSC single-cell survival; 0.044% of 360,000 active; survival enhancement, % at 20 µM; hiPSC single-cell survival, ATPlite luminescence; 100% = ROCK inhibitor wells, 0% = DMSO; AID 602274; in the data active = survival enhancement above about 18%;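 also: cells exposed to compounds for 16 hours before the ATP read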
CHOP inhibitor – inhibitors of CHOP induction in ER stress response | CHO-K1 CHOP-promoter luciferase, tunicamycin-induced, 15-18 h | inhibition, % at 10 µM | 3.8% of 220,000 active | AID 2732;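 active = compounds that reduced the stress-induced luciferase reporter signal by more than about 70% of percent inhibition, limit read from the data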
H9c2 protect – protects H9c2 cardiomyocytes from peroxide injury; H2O2 injury protection, ATPLite, 2 h; protection from H2O2 cell death, % at 20 µM; 0.63% of 360,000 active;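 active = compounds giving at least 50% protection of heart cells from peroxide-induced death in the single-dose screen, raw or plate-pattern-corrected value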
Hits are given with their value; ! = a repeat was not active.

Results for CC(=O)c1cccc(OCC(=O)N(CCC2=CCCCC2)c2c(N)n(Cc3ccccc3)c(=O)[nH]c2=O)c1 ?
hiPSC survival: inactive; H9c2 protect: inactive

How did CCOc1cnn(-c2ccccc2)c(=O)c1Cl do in these assays?
UPR XBP1 act: inactive; UPR CHOP act: inactive; hiPSC survival: 58; H9c2 protect: inactive

Results for O=C(NNC(=O)c1ccc2ccccc2n1)c1ccc(O)cc1 ?
UPR XBP1 act: inactive; UPR CHOP act: inactive; hiPSC survival: inactive; H9c2 protect: inactive

Results for CC(=O)Nc1cccc(NC(=O)c2cc(-c3cccnc3)nc3ccc(Cl)cc23)c1 ?
UPR XBP1 act: inactive; UPR CHOP act: inactive; hiPSC survival: inactive; CHOP inhibitor: inactive; H9c2 protect: 65

How did O=C(Nc1cccc(C(F)(F)F)c1)c1ccccc1NC(=O)C1CCCCC1 do in these assays?
UPR XBP1 act: inactive; UPR CHOP act: inactive; hiPSC survival: inactive; CHOP inhibitor: 94; H9c2 protect: inactive

How did CC1=CC(=O)Nc2ccccc2S1 do in these assays?
hiPSC survival: inactive; H9c2 protect: inactive

Results for ON=C1C2CC=C(c3ccccc3)C1CCC2 (stereo not given) ?
hiPSC survival: inactive; H9c2 protect: inactive

What do the screens show for `Nc1c(C(=O)NC2CC2)c2nc3ccccc3nc2n1-c1ccc2c(c1)OCO2`?
UPR XBP1 act: inactive; UPR CHOP act: inactive; hiPSC survival: inactive; CHOP inhibitor: inactive; H9c2 protect: 77

Results for Cc1cc(NC(=O)c2cc(-c3ccccc3)on2)no1 ?
UPR XBP1 act: inactive; UPR CHOP act: inactive; hiPSC survival: inactive; CHOP inhibitor: inactive; H9c2 protect: inactive

Results for COc1cc2c(cc1NC(=O)CSc1ccc(C)cc1)oc1ccccc12 ?
UPR XBP1 act: inactive; UPR CHOP act: inactive; hiPSC survival: inactive; CHOP inhibitor: inactive; H9c2 protect: inactive

What do the screens show for `Cc1cc(C(=O)COC(=O)C2COc3ccccc3O2)c(C)n1CC1CCCO1` (stereo not given)?
UPR XBP1 act: inactive; UPR CHOP act: inactive; hiPSC survival: inactive; CHOP inhibitor: 77.4; H9c2 protect: inactive

What do the screens show for `CCN1C(=O)C(CC(=O)Nc2ccc(F)cc2)N(CCCN2CCN(c3ccc(F)cc3)CC2)C1=S` (stereo not given)?
UPR XBP1 act: inactive; UPR CHOP act: inactive; hiPSC survival: inactive; CHOP inhibitor: 95; H9c2 protect: inactive

How did CCOc1ccccc1NC(=O)/C(C#N)=C/c1c(C)nn(-c2ccc(F)cc2)c1Cl do in these assays?
UPR XBP1 act: inactive; UPR CHOP act: inactive; hiPSC survival: inactive; CHOP inhibitor: inactive; H9c2 protect: inactive

How did O=C(CSc1nnc(C2CC2)n1C1CC1)N1CCN(c2ccc(O)cc2)CC1 do in these assays?
hiPSC survival: inactive; H9c2 protect: inactive

What do the screens show for `O=C(CCS(=O)(=O)c1ccccc1)NC12CC3CC(CC(C3)C1)C2`?
UPR XBP1 act: inactive; UPR CHOP act: inactive; hiPSC survival: inactive; CHOP inhibitor: 74.5; H9c2 protect: inactive

Results for Cc1nc2ccccc2c(=O)n1/N=C/c1c(O)ccc2oc3c(c12)CCCC3 ?
UPR XBP1 act: inactive; UPR CHOP act: inactive; hiPSC survival: inactive; CHOP inhibitor: inactive; H9c2 protect: 100

How did CCOc1ccc(/C=C2\CCC(C3CCCC3)C2=O)cc1OC (stereo not given) do in these assays?
UPR XBP1 act: inactive; UPR CHOP act: inactive; hiPSC survival: inactive; H9c2 protect: inactive

What do the screens show for `CC1=C(C)C(=O)C(CCCCC#CCCCC#CCO)=C(C)C1=O`?
UPR XBP1 act: inactive; UPR CHOP act: inactive; hiPSC survival: inactive; CHOP inhibitor: 73.3!; H9c2 protect: inactive

How did COc1ccc(S(=O)(=O)n2cnc3cc(C)c(C)cc32)cc1 do in these assays?
UPR XBP1 act: inactive; UPR CHOP act: inactive; hiPSC survival: inactive; CHOP inhibitor: inactive; H9c2 protect: inactive

What do the screens show for `O=C(O)C1OC(C(=O)O)C(C(=O)O)C1C(=O)O` (stereo not given)?
hiPSC survival: inactive; H9c2 protect: inactive

How did Fc1ccc(NC(=S)Nc2ccc3nccnc3c2)cc1 do in these assays?
UPR XBP1 act: inactive; UPR CHOP act: inactive; hiPSC survival: inactive; CHOP inhibitor: inactive; H9c2 protect: 62.4

What do the screens show for `CC(=O)c1c(C)oc2ccc(NS(=O)(=O)c3ccc(C)cc3)cc12`?
UPR XBP1 act: inactive; UPR CHOP act: inactive; hiPSC survival: inactive; H9c2 protect: inactive

How did Clc1ccc(Sc2cnc3ccccc3n2)cc1 do in these assays?
UPR XBP1 act: inactive; UPR CHOP act: inactive; hiPSC survival: inactive; CHOP inhibitor: 76; H9c2 protect: inactive

What do the screens show for `O=C(Nc1ccc(Cl)cn1)c1ccc(COCC(F)(F)C(F)F)o1`?
UPR XBP1 act: inactive; UPR CHOP act: inactive; hiPSC survival: inactive; CHOP inhibitor: 95.8; H9c2 protect: inactive

How did COc1cc(C=C2CCCC(=Cc3ccc(OCC4CO4)c(OC)c3)C2=O)ccc1OCC1CO1 (stereo not given) do in these assays?
hiPSC survival: inactive; H9c2 protect: 81

How did COc1ccc(NC(=O)C2(C)CCCN(C(C)C)C2)cc1OC (stereo not given) do in these assays?
hiPSC survival: inactive; H9c2 protect: inactive

Results for CCN1C(=O)/C(=C/c2nc3ccccc3c(=O)n2-c2ccccc2)c2ccccc21 ?
UPR XBP1 act: inactive; UPR CHOP act: inactive; hiPSC survival: inactive; CHOP inhibitor: inactive; H9c2 protect: 50.9

What do the screens show for `COc1ccc(-c2c(-c3cc(OC)cc(OC)c3)n(C)c3ccc(-c4ccc(OC)nc4)cc23)cc1`?
UPR XBP1 act: inactive; UPR CHOP act: inactive; hiPSC survival: inactive; H9c2 protect: inactive

How did Cc1c(O)ccc(-c2[nH]ncc2-c2nc3ccccc3s2)c1O do in these assays?
UPR XBP1 act: inactive; UPR CHOP act: inactive; hiPSC survival: inactive; CHOP inhibitor: inactive; H9c2 protect: inactive

What do the screens show for `CC(=O)Nc1sc2c(c1CN1CCN(c3ccc(F)cc3)CC1)CCCC2`?
UPR XBP1 act: inactive; UPR CHOP act: inactive; hiPSC survival: inactive; CHOP inhibitor: 79.2; H9c2 protect: inactive

What do the screens show for `CCC(=O)OCc1c(C(F)(F)F)nn(C)c1Sc1ccc(Cl)cc1`?
UPR XBP1 act: inactive; UPR CHOP act: inactive; hiPSC survival: inactive; CHOP inhibitor: 79; H9c2 protect: inactive

What do the screens show for `COc1ccc(-c2nnc(SCC(=O)Nc3ccccc3)n2C)cc1`?
UPR XBP1 act: inactive; UPR CHOP act: inactive; hiPSC survival: inactive; CHOP inhibitor: inactive; H9c2 protect: inactive

How did Cc1cccc(NC(=S)NCc2ccc(F)cc2)c1 do in these assays?
UPR XBP1 act: inactive; UPR CHOP act: inactive; hiPSC survival: inactive; CHOP inhibitor: inactive; H9c2 protect: inactive

How did O=C(CSc1ccc2ccccc2n1)N/N=C/c1ccc(O)cc1 do in these assays?
UPR XBP1 act: inactive; UPR CHOP act: inactive; hiPSC survival: inactive; H9c2 protect: inactive
